Screens from PubChem BioAssay.
Most compounds without a hit are left out; they make up all but 2.1% or so of the library.
Ba/F3 V617F tox: reduce viability of Ba/F3 cells dependent on JAK2V617F. Ba/F3 EpoR-JAK2V617F viability, ATP luminescence. inhibition, % at 5.6 µM. 220,000 tested, 1.1% active. AID 1446;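 active means inhibition above the campaign mean plus 3 SD over all tested compounds, cut at about 24% in these data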;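 further: cytokine-independent growth of Ba/F3 cells driven by EpoR plus mutant JAK2; 0% = DMSO-treated cells and 100% = JAK inhibitor I control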
IEC-6 cytotox: counter-screen for KLF5 inhibitors: cytotoxicity in IEC-6 cells; IEC-6 cytotoxicity, luminescence viability; inhibition, % at 5 µM; 290,000 tested, 0.78% active; AID 1825; in the data active means inhibition above about 22%;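 further: 0% = plate median of test compound wells and 100% = cytotoxic reference compound wells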
KLF5 inhibitor: kruppel-like factor 5 inhibition; 290,000 tested, 0.23% active; inhibition, % at 5 µM; DLD-1 KLF5 promoter-luciferase reporter, luminescence; AID 1700;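 active means inhibition above a per-plate limit of that plate's mean compound inhibition plus 3 SD, cut at about 60% in these data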;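 further: 0% = DMSO wells and 100% = LY294002 at 200 µM; higher means less KLF5 promoter-driven luciferase light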
bCat nuc transl: alters nuclear translocation of beta-catenin in HeLa cells. immunofluorescence imaging. nuclear translocation activity, % at 5 µM. 190,000 tested, 0.3% active. AID 1665;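 active means nuclear translocation activity above 50% at 5 µM, with a well cell count of 50 or more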;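 further: per-cell ratio of nuclear to cytoplasmic median beta-catenin stain intensity; plate controls were DMSO negative control for no effect and GSK-3 inhibitor IX positive control for full effect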
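Test system: human HeLa cells, native beta-catenin. Compound dosing: 5 µM primary single dose, 0.1% DMSO, 0.02–20 µM confirmation series. Incubation: compound exposure 24 h at 37°C. Detection: beta-catenin immunostaining with DAPI counterstain, 20x imaging, 6 fields/well. Read-out basis: Nuclear/cytoplasmic beta-catenin signal ratio, % activation.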
MT stabilizer: stabilizes microtubules in HeLa cells; HeLa tubulin immunostaining HCS, 24 h; share of cells brighter than vehicle mean+2SD; % tubulin-high responders, % at 10 µM; 200,000 tested, 0.83% active; AID 2205;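 active means plate Z-score above 3 for both tubulin-high and condensed-nucleus cell shares, with cell loss under 80%, at 10 µM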;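 further: anti alpha tubulin signal scored within the nucleus-defined area of each cell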
BaF3 parental: reduces parental Ba/F3 cell viability, JAK2V617F counter-screen. CellTiter-Glo ATP luminescence. inhibition, % at 5.6 µM. 220,000 tested, 1.1% active. AID 1486;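 active means inhibition above a per-campaign cutoff, the mean inhibition of all tested compounds plus 3 SD, cut at about 27% in these data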;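 further: 0% = DMSO wells and 100% = JAK Inhibitor I control wells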
* hit, by the source's call; x = no result given.

SMILES | Ba/F3 V617F tox | IEC-6 cytotox | KLF5 inhibitor | bCat nuc transl | MT stabilizer | BaF3 parental
Cc1ccc(-c2nc3cc(NC(=O)C(C)C)ccc3o2)cc1 | 0 | -1 | -230 | -1 | 1 | 28*
Cc1c(C(C)C)c(=O)n(-c2ccc(S(=O)(=O)NC3CCCCC3)cc2)n1C | 37* | 5 | -4 | 0 | 4 | 41*
COc1ccc2c(c1OC)C(=O)OC2Nc1nc(-c2ccc([N+](=O)[O-])cc2)cs1 (centres undefined) | -1 | -4 | -31 | -1 | x | -3
CCc1ccc(N/C(SC)=C(/C#N)C(N)=O)cc1 | -3 | -7 | -36 | 0 | 3 | 1
CC1=CC(=C2C(=O)c3ccccc3C2=O)C=C(C)N1C | 3 | -1 | -124 | 1 | 5 | 9
Oc1ccc(C2=NNC(=NCc3ccc4c(c3)OCO4)SC2)c(O)c1 | 6 | 2 | 16 | 117* | 11 | 13
Cc1ccc2c(c1)S/C(=C/c1ccc[n+](CCO)c1)N2C | 87* | -11 | -9 | 2 | 2 | 68*
COc1ccccc1NC(=O)Cn1nnc(-c2ccccc2NC(=O)c2cnccn2)n1 | -7 | -2 | -45 | 2 | 2 | 3
COc1ccc(NC(=O)N2CCN(C(=O)C(Cc3ccc(F)cc3)NC(C)=O)CC2)cc1 (centres undefined) | -2 | -6 | -66 | -2 | 3 | 4
CC(C)CNC(=S)N(Cc1ccco1)Cc1cc2cc3c(cc2[nH]c1=O)OCCO3 | -4 | -7 | 6 | -1 | 33* | -1
O=C(N/N=C\c1cccc(Cl)c1)c1n[nH]c2c1CCCC2 | 1 | 4 | -90 | -2 | 5 | 7
Cc1nc2ncccn2c1-c1csc(Nc2ccc(S(N)(=O)=O)cc2)n1 | x | -7 | -55 | x | x | x
O=C(Nc1cnn(Cc2ccc(F)cc2)c1)c1noc2c1CCCC2 | 55* | 19 | 16 | -3 | 1 | 58*
O=S(=O)(Nc1ncnc2sc3c(c12)CCC3)c1ccc(Cl)s1 | -3 | -2 | -17 | x | 5 | 4
Cc1ccc2c(c1)COc1c3ccc(C(=O)NC(C)C)cc3nn1-2 | x | x | x | 1 | x | x
COc1cccc(/C=N/Nc2ccc(S(=O)(=O)O)cc2)c1O | -4 | 0 | -2 | 0 | 2 | 3
O=C(N/N=C/c1c(O)ccc2ccccc12)c1[nH]ncc1Br | 31* | 10 | 23 | -2 | 4 | 35*
Cc1cc(C)c2nc(NC(=O)c3ccc([N+](=O)[O-])o3)sc2c1 | x | 0 | -32 | x | x | x
Cc1cc(=O)oc2cc(OCC(=O)N3c4ccccc4CC3C)ccc12 (centres undefined) | -3 | 4 | -6 | -7 | 51* | 2
C/C(=N\NC(=S)NCc1ccccc1)c1ccco1 | -1 | -3 | -15 | -2 | 4 | 67*
COc1cc(-c2noc(C)c2C#CCO)cc(OC)c1OC | x | 5 | -12 | x | x | x
CN(C)c1ccc(CNc2ccc3c(c2)ncn3C)cc1 | 21 | 6 | -4 | -6 | 1 | 33*
CCCNC(=O)C1CNc2ccccc2O1 (centres undefined) | -2 | -9 | -2 | 1 | 3 | 3
COC(=O)C1=C(C)N(Cc2ccc(C)cc2)C(=O)/C1=C\c1ccc(O)c(OC)c1 | 0 | 2 | -25 | 2 | 2 | 3
CCN(CC(=O)Nc1ccccc1SC)Cc1nc2ccccc2c(=O)[nH]1 | 3 | 12 | -9 | 2 | x | -1
SMILES | Ba/F3 V617F tox | IEC-6 cytotox | KLF5 inhibitor | bCat nuc transl | MT stabilizer | BaF3 parental
O=C1CC(c2ccccc2)CC2=C1CN(C1CCCCC1)CN2 (centres undefined) | -1 | 2 | -22 | -4 | 51* | 1
COc1ccc(-c2nc(NC(=O)C3=NN(c4cccc(C)c4)C(=O)CC3)sc2C)cc1 | 3 | 7 | -15 | -2 | 2 | 5
CCCCCCCC[n+]1cccc(C(=O)N(CC)CC)c1 | 3 | 2 | 2 | x | 3 | 6
COc1ccc(C(CNc2ccc(S(=O)(=O)N3CCCC3)cc2[N+](=O)[O-])N2CCCC2)cc1 (centres undefined) | 3 | 5 | 6 | 0 | 4 | 4
CNCC(O)Cn1c2c(c3ccccc31)CCCC2 (centres undefined) | -3 | 1 | -3 | 0 | 5 | 2
CC(=O)NC1=NN(C(C)=O)C(C)(c2ccc3ccccc3c2)S1 (centres undefined) | 0 | 6 | -26 | x | 4 | 9
CCOC(=O)Cc1nc(-c2ccc(Cl)cc2)n[nH]1 | 1 | 0 | -20 | -2 | 1 | 8
Cc1ccc(/C=N/NC(=O)CCCOc2ccc(Cl)cc2Cl)cc1 | -2 | -5 | 10 | 115* | 15 | 1
COc1ccccc1NC(=S)N(CCc1c(C)[nH]c2ccccc12)Cc1cccs1 | -2 | 1 | -24 | -4 | 4 | 5
COc1ccc(C(=O)C(CN2CCCC2)c2ccccc2)cc1 (centres undefined) | 80* | 7 | -15 | 10 | 17 | 29*
CCOC(=O)c1[nH]c(C)c(CN(C(C)=O)c2ccc(OCC)cc2)c1C | 8 | 32* | 38 | 5 | 20* | 12
CCOC(=O)N1CCN(c2ncnc3c2[nH]c2ccc(OC)cc23)CC1 | 4 | 6 | -41 | 9 | 5 | 9
CC1(C)CC(N2CCN(c3ccccc3)CC2)=CC(=[N+]2CCCC2)C1 | 85* | 14 | -4 | 0 | 5 | 75*
COc1ccc(C2C(C(=O)c3cccs3)=C(O)C(=O)N2CCN2CCOCC2)c(OC)c1 (centres undefined) | x | 2 | -37 | x | x | x
CCCc1cc(-c2[nH]ncc2-c2ccc3c(c2)OCCCO3)c(O)cc1OC | -2 | -1 | -14 | 3 | 47* | 3
Cc1ccccc1Nc1nc(-c2cccnc2)nc2ccccc12 | -8 | -1 | -5 | -2 | 4 | 1
O=C1C(Cl)=C(NCCN2CCCCC2)C(=O)c2ccccc21 | 7 | 42* | 10 | 0 | 46 | 26
COCc1cc(C)nc2sc(C(=O)NCCO)c(-n3cccc3)c12 | 2 | -1 | -28 | -1 | 8 | 4
C=CCOc1ccc(C2C(C#N)=C(N)N(Nc3ccccc3)C3=C2C(=O)CCC3)cc1OC (centres undefined) | 6 | 2 | -11 | 0 | 40* | 11
CN1CCN(CCCN(Cc2ccco2)C(=S)Nc2ccc(Cl)cc2)CC1 | 40* | 2 | -7 | -6 | 3 | 29*
CCCN1CCN(C(=O)c2cc(COc3ccc(F)cc3F)on2)CC1 | x | 4 | -6 | x | x | x
O=C(Nc1ccc(Oc2cccc(C(F)(F)F)c2)nc1)c1ccco1 | 0 | 8 | -30 | -2 | x | -2
COc1cccc(CNS(=O)(=O)c2c(C)[nH]c(C)c2C(=O)N2CCCC2)c1 | x | 0 | 9 | x | x | x
Cc1nn(-c2ccc3ccccc3c2)c(=O)c2ccccc12 | 5 | 10 | -51 | 3 | 3 | 4
COc1ccc(CN(CCN(C)C)c2ccccn2)cc1 | 0 | -2 | -16 | x | 3 | 2
O=C(CN(Cc1ccccc1)S(=O)(=O)c1ccccc1)N/N=C/c1ccc([N+](=O)[O-])cc1 | 1 | -5 | -16 | 0 | 3 | 95*
Cc1cc(C)c2c(c1)-c1c(ssc1=S)C(C)(C)N2C(=O)CSc1nncn1C | 0 | 11 | -7 | -1 | 18* | 4
